Assay [1] can be described thus: Binding constant at vancomycin was measured using affinity capillary electrophoresis-UV. An outline of the steps: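 Receptor-in-buffer mobility-shift ACE with UV detection was used, running individual ligands. Capillary was 30 cm effective length, 37 cm total length, at 20 kV. Kd was obtained by Scatchard analysis of mobility versus vancomycin concentration.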

Assay [2] can be described thus: Binding constant at vancomycin was measured using affinity capillary electrophoresis-MS. An outline of the steps:
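Mixture of Fmoc-DXYA (all-D) peptides plus Fmoc-G EOF marker injected together hydrodynamically (10 cm, 10 s) into an uncoated 50 cm capillary. Running buffer was 20 mM Tris-acetate pH 8.1 with 0–100 μM vancomycin, run at 400–500 V/cm. On-line ESI triple-quadrupole MS detected free peptide ions. Kd came from marker-corrected mobility shifts by Scatchard analysis.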

Molecules are shown by their SMILES. Square brackets hold non-standard residues; d marks the D form. Peptide text beside a SMILES is read from it. * marks the point of attachment. ξ: configuration not given here. Fmoc = O=C(OCC1c2ccccc2-c2ccccc21)*; ξV = CC(C)C(N)C(=O)O

As usually defined, the Kd is a measure of binding affinity in units of concentration. The low end stands for tighter binding, the high end for weaker binding. With `CSCC[C@H](NC(=O)[C@H](CC(=O)O)NC(=O)OCC1c2ccccc2-c2ccccc21)C(=O)N[C@@H](Cc1ccc(O)cc1)C(=O)N[C@@H](C)C(=O)O` (Fmoc-DMYA-OH), the values for the dissociation constant (Kd) in assay [1] and in assay [2] were 7.1 µM and 7.6 µM, respectively.
The corresponding values for `C[C@H](NC(=O)[C@H](Cc1ccc(O)cc1)NC(=O)[C@H](CC(=O)O)NC(=O)[C@H](CC(=O)O)NC(=O)OCC1c2ccccc2-c2ccccc21)C(=O)O` (Fmoc-DDYA-OH) are 7.2 µM and 6.6 µM.
The corresponding values for `C[C@H](NC(=O)[C@H](Cc1ccc(O)cc1)NC(=O)[C@H](Cc1ccccc1)NC(=O)[C@H](CC(=O)O)NC(=O)OCC1c2ccccc2-c2ccccc21)C(=O)O` (Fmoc-DFYA-OH) are 9.6 µM and 8.9 µM.
The corresponding values for `C[C@H](NC(=O)[C@H](Cc1ccc(O)cc1)NC(=O)[C@H](Cc1c[nH]cn1)NC(=O)[C@H](CC(=O)O)NC(=O)OCC1c2ccccc2-c2ccccc21)C(=O)O` (Fmoc-DHYA-OH) are 7.1 µM and 8.2 µM.
Regarding `C[C@H](NC(=O)[C@H](Cc1ccc(O)cc1)NC(=O)[C@H](Cc1c[nH]c2ccccc12)NC(=O)[C@H](CC(=O)O)NC(=O)OCC1c2ccccc2-c2ccccc21)C(=O)O` (Fmoc-DWYA-OH), the dissociation constant (Kd) in assay [1] was determined as 14 µM; in assay [2] it was 12 µM.
Regarding `C[C@H](NC(=O)[C@H](Cc1ccc(O)cc1)NC(=O)CNC(=O)[C@H](CC(=O)O)NC(=O)OCC1c2ccccc2-c2ccccc21)C(=O)O` (Fmoc-DGYA-OH), the Kd in assay [1] is 18 µM; in assay [2], 21 µM.
In the same order, the values of `CC[C@@H](C)[C@H](NC(=O)[C@H](CC(=O)O)NC(=O)OCC1c2ccccc2-c2ccccc21)C(=O)N[C@@H](Cc1ccc(O)cc1)C(=O)N[C@@H](C)C(=O)O` are 19 µM and 21 µM.
On to `C[C@H](NC(=O)[C@H](Cc1ccc(O)cc1)NC(=O)[C@H](Cc1ccc(O)cc1)NC(=O)[C@H](CC(=O)O)NC(=O)OCC1c2ccccc2-c2ccccc21)C(=O)O` (Fmoc-DYYA-OH), for which the figures for the equilibrium dissociation constant (Kd) in assay [1] and in assay [2] were 6.8 µM and 7.4 µM, respectively.
The corresponding values for `C[C@H](NC(=O)[C@H](Cc1ccc(O)cc1)NC(=O)[C@H](CC(N)=O)NC(=O)[C@H](CC(=O)O)NC(=O)OCC1c2ccccc2-c2ccccc21)C(=O)O` (Fmoc-DNYA-OH) are 11 µM and 12 µM.
Regarding `C[C@H](NC(=O)[C@H](Cc1ccc(O)cc1)NC(=O)[C@H](C)NC(=O)[C@H](CC(=O)O)NC(=O)OCC1c2ccccc2-c2ccccc21)C(=O)O` (Fmoc-DAYA-OH), the results for the Kd in assay [1] and in assay [2] were 7.2 µM and 8.2 µM, respectively.
`CC(C)C[C@H](NC(=O)[C@H](CC(=O)O)NC(=O)OCC1c2ccccc2-c2ccccc21)C(=O)N[C@@H](Cc1ccc(O)cc1)C(=O)N[C@@H](C)C(=O)O` (Fmoc-DLYA-OH): the Kd worked out at 5.6 µM in assay [1] and 5.1 µM in assay [2].
`C[C@H](NC(=O)[C@H](Cc1ccc(O)cc1)NC(=O)[C@@H]1CCCN1C(=O)[C@H](CC(=O)O)NC(=O)OCC1c2ccccc2-c2ccccc21)C(=O)O` (Fmoc-DPYA-OH): the Kd amounted to 14 µM in assay [1] and 16 µM in assay [2].
On to `C[C@H](NC(=O)[C@H](Cc1ccc(O)cc1)NC(=O)[C@H](CCC(N)=O)NC(=O)[C@H](CC(=O)O)NC(=O)OCC1c2ccccc2-c2ccccc21)C(=O)O` (Fmoc-DQYA-OH), for which the Kd in assay [1] came out at 14 µM; in assay [2] it was 15 µM.
With `C[C@H](NC(=O)[C@H](Cc1ccc(O)cc1)NC(=O)[C@H](CCCN=C(N)N)NC(=O)[C@H](CC(=O)O)NC(=O)OCC1c2ccccc2-c2ccccc21)C(=O)O` (Fmoc-DRYA-OH), the equilibrium dissociation constant (Kd) worked out at 13 µM in assay [1] and 11 µM in assay [2].
As for `CC(C)C(NC(=O)[C@H](CC(=O)O)NC(=O)OCC1c2ccccc2-c2ccccc21)C(=O)N[C@@H](Cc1ccc(O)cc1)C(=O)N[C@@H](C)C(=O)O` (stereo partly drawn) (Fmoc-D[ξV]YA-OH), the dissociation constant (Kd) in assay [1] amounted to 12 µM; in assay [2] it was 10 µM.
Consider `C[C@H](NC(=O)[C@H](Cc1ccc(O)cc1)NC(=O)[C@H](CO)NC(=O)[C@H](CC(=O)O)NC(=O)OCC1c2ccccc2-c2ccccc21)C(=O)O` (Fmoc-DSYA-OH), for which the Kd in assay [1] was 13 µM; in assay [2], 14 µM.
For `C[C@H](NC(=O)[C@H](Cc1ccc(O)cc1)NC(=O)[C@@H](NC(=O)[C@H](CC(=O)O)NC(=O)OCC1c2ccccc2-c2ccccc21)[C@H](C)O)C(=O)O`, the Kd in assay [1] was 21 µM; in assay [2], 24 µM.
In the same order, the values of `C[C@H](NC(=O)[C@H](Cc1ccc(O)cc1)NC(=O)[C@H](CCC(=O)O)NC(=O)[C@H](CC(=O)O)NC(=O)OCC1c2ccccc2-c2ccccc21)C(=O)O` (Fmoc-DEYA-OH) are 10 µM and 8.5 µM.
Consider `C[C@H](NC(=O)[C@H](Cc1ccc(O)cc1)NC(=O)[C@H](CCCCN)NC(=O)[C@H](CC(=O)O)NC(=O)OCC1c2ccccc2-c2ccccc21)C(=O)O` (Fmoc-DKYA-OH), for which the Kd in assay [1] is 13 µM; in assay [2] it was 12 µM.

The record behind these values is ChEMBL document CHEMBL1131322, “Simultaneous measurement of nineteen binding constants of peptides to vancomycin using affinity capillary electrophoresis-mass spectrometry” (J Med Chem, 1998).
